# Molecular target: T1, Steryl-sulfatase (Homo sapiens, UniProt P08842)
# T1 sequence (P08842 whole entry): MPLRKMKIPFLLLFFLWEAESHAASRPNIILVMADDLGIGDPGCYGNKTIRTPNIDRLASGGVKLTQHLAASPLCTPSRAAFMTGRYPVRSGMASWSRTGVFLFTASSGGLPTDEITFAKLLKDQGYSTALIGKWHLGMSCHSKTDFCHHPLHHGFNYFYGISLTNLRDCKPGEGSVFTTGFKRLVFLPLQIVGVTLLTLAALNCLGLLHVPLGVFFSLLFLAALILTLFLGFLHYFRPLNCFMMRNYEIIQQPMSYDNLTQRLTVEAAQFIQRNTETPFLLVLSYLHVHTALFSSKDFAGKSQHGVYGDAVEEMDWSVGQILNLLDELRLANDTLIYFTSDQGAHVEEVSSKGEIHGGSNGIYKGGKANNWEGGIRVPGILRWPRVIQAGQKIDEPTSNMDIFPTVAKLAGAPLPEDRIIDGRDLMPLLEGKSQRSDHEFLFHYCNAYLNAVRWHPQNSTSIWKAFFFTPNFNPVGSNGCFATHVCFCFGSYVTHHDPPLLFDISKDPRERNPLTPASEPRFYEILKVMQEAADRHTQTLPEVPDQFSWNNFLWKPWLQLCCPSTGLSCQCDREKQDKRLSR
# Assay: Inhibition of STS (unknown origin) using 4-MUS as substrate measured over 10 mins by fluorescence assay
# Conditions: not given
# Method in brief: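 Purified STS (10 nM final) in 0.1 M Tris-HCl pH 7.0 containing Triton X-100, 4-MUS 200 µM final, and inhibitor at eleven concentrations (5 nM–5 µM). Ex 360/em 460 fluorescence read over 10 min at 24 °C, in quadruplicate, with no-enzyme controls. Vi/V0 from initial rates fit to a slope-factor equation. For tight binders, Ki app is the y-intercept of IC50 vs [E] (10–80 nM).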
row,IC50 [nM],SMILES
1,49,C[C@]12CC[C@@H]3c4ccc(O)c(Br)c4CC[C@H]3[C@@H]1CC[C@@H]2NS(=O)(=O)c1cccc(C(F)(F)F)c1
2,67,C[C@]12CC[C@@H]3c4cc([N+](=O)[O-])c(O)cc4CC[C@H]3[C@@H]1CC[C@@H]2NS(=O)(=O)c1cccc(C(F)(F)F)c1
3,33,C[C@]12CC[C@@H]3c4cc([N+](=O)[O-])c(O)cc4CC[C@H]3[C@@H]1CC[C@@H]2NS(=O)(=O)c1ccc(-c2ccccc2)cc1
4,50,C[C@]12CC[C@@H]3c4cc([N+](=O)[O-])c(O)cc4CC[C@H]3[C@@H]1CC[C@@H]2NS(=O)(=O)c1cccc(Br)c1
5,95,C[C@]12CC[C@@H]3c4cc(Br)c(O)cc4CC[C@H]3[C@@H]1CC[C@@H]2NS(=O)(=O)c1cccc(C(F)(F)F)c1

# Molecular target: T1, Steryl-sulfatase
# Assay: Reversible inhibition of STS (unknown origin) using 4-MUS as substrate measured over 10 mins by fluorescence assay
# Conditions: read-out: Ki(app)
# Method in brief: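 Purified STS at 10 nM final with 200 µM 4-MUS in 0.1 M Tris-HCl pH 7.0 (enzyme stock contained Triton X-100). Eleven inhibitor levels, 5 nM–5 µM, were added from DMSO/buffer. 4-Methylumbelliferone fluorescence (ex 360, em 460 nm) was followed for 10 min at 24 °C, in quadruplicate, with no-enzyme controls. Vi/V0 initial rates were fitted for IC50. K_i^app was the IC50-vs-[E]T intercept at 10–80 nM STS.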
row,SMILES,Ki [nM]
1,C[C@]12CC[C@@H]3c4ccc(O)c(F)c4CC[C@H]3[C@@H]1CC[C@@H]2NS(=O)(=O)c1cccc(C(F)(F)F)c1,2.5
2,C[C@]12CC[C@@H]3c4ccc(O)c([N+](=O)[O-])c4CC[C@H]3[C@@H]1CC[C@@H]2NS(=O)(=O)c1ccc(-c2ccccc2)cc1,1

# Reference: ChEMBL document CHEMBL3600382, “A-ring substituted 17β-arylsulfonamides of 17β-aminoestra-1,3,5(10)-trien-3-ol as highly potent reversible inhibitors of steroid sulfatase” (Bioorg Med Chem, 2015)
